Measured values taken from ChEMBL document CHEMBL3244414, “Structure-activity relationships among the O-acyl derivatives of leucomycin. Correlation of minimal inhibitory concentrations with binding to Escherichia coli ribosomes” (J Med Chem, 1977).
Converted amounts (≈) assume the structure as drawn.

Assays:
Staphylococcus aureus = test: Antimicrobial activity against Staphylococcus aureus ATCC 6538P by agar dilution method; assay type: functional
In short: (§1)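 Read-out is the minimal inhibitory concentration, found by agar dilution against the named strain.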

Bacillus spizizenii = test: Antimicrobial activity against Bacillus subtilis ATCC 6633 by agar dilution method; assay type: functional; in short: as §1
Klebsiella pneumoniae = test: Antimicrobial activity against Klebsiella pneumoniae ATCC 10031 by agar dilution method; assay type: functional; in short: as §1
[1] = target: Bacterial 70S ribosome (Bacteria) (UniProt P0A7V0+P60723+P0AG67+P0A7R5+P0A7R9+P0A7S3+P0A7S9+P0AG59+P0ADZ4+P0A7T3+P0AG63+P0A7T7+P0A7U3+P0A7U7+P68679+P0A7V3+P0A7V8+P0A7W1+P02358+P02359+P0A7W7+P0A7X3+P0A7J3+P0A7J7+P0AA10+P0ADY3+P02413+P0ADY7+P0AG44+P0C018+P0A7K6+P0A7L0+P0A7L3+P0AG48+P61175+P0ADZ0+P60624+P68919+P0A7L8+P0A7M2+P0A7M6+P60422+P0AG51+P0A7N1+P0A7M9+P0A7N4+P0A7N9+P0A7P5+P0A7Q1+Q2EEQ2+P0A7Q6+P60438+P62399+P0AG55+P0A7K2); test: (§2) Displacement of [14C]erythromycin from Escherichia coli ribosomes after 30 mins by scintillation spectrometer analysis
In short: (§3)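 NH4Cl-washed E. coli ribosomes with [14C]erythromycin A and varied competitor concentrations in 0.01 M Tris-HCl pH 7.2, 0.1 M KCl, 0.004 M MgCl2, 0.01 M NH4Cl. Incubated 30 min at 24 °C, stopped by dilution in cold Tris/KCl/MgCl2 buffer, membrane-filtered, washed three times, dried, scintillation counted. Reports the concentration giving 50% inhibition of binding.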

Bacterial 70S ribosome = test: as §2; in short: as §3
[2] = Staphylococcus aureus, ATCC 6538P, read-out: MIC
[3] = Bacillus spizizenii, ATCC 6633, read-out: MIC
[4] = Klebsiella pneumoniae, ATCC 10031, read-out: MIC

| SMILES | MIC (Staphylococcus aureus; [2]) | MIC (Bacillus spizizenii; [3]) | MIC (Klebsiella pneumoniae; [4]) | pK50 [1] | IC50 (Bacterial 70S ribosome) | MIC (Staphylococcus aureus) | MIC (Bacillus spizizenii) | MIC (Klebsiella pneumoniae) |
| --- | --- | --- | --- | --- | --- | --- | --- | --- |
| CO[C@@H]1[C@@H](O[C@@H]2O[C@H](C)[C@@H](O[C@H]3C[C@@](C)(O)[C@@H](OC(=O)CC(C)C)[C@H](C)O3)[C@H](N(C)C)[C@H]2OC(=O)CCC(=O)O)[C@@H](CC=O)C[C@@H](C)[C@@H](O)/C=C/C=C/C[C@@H](C)OC(=O)C[C@H]1OC(C)=O | 1.6 µg/mL (≈ 1.72 µM) | 1.6 µg/mL (≈ 1.72 µM) | 25 µg/mL (≈ 26.9 µM) | 5.5 | 3.5 µM |  |  |  |
| CCCC(=O)O[C@H]1[C@H](C)O[C@@H](O[C@H]2[C@H](N(C)C)[C@@H](O)[C@H](O[C@H]3[C@@H](CC=O)C[C@@H](C)[C@@H](OC(C)=O)/C=C/C=C/C[C@@H](C)OC(=O)C[C@@H](OC(C)=O)[C@@H]3OC)O[C@@H]2C)C[C@@]1(C)O | 1.6 µg/mL (≈ 1.87 µM) | 0.8 µg/mL (≈ 0.935 µM) | 100 µg/mL (≈ 117 µM) | 5.7 | 2.2 µM |  |  |  |
| CCCC(=O)O[C@H]1[C@H](C)O[C@@H](O[C@H]2[C@H](N(C)C)[C@@H](O)[C@H](O[C@H]3[C@@H](CC=O)C[C@@H](C)[C@@H](OC(=O)CCl)/C=C/C=C/C[C@@H](C)OC(=O)C[C@@H](O)[C@@H]3OC)O[C@@H]2C)C[C@@]1(C)O | 1.6 µg/mL (≈ 1.89 µM) | 0.4 µg/mL (≈ 0.471 µM) | 25 µg/mL (≈ 29.5 µM) | 6 | 0.9 µM |  |  |  |
| CCC(=O)O[C@H]1[C@H](C)O[C@@H](O[C@H]2[C@H](N(C)C)[C@@H](O)[C@H](O[C@H]3[C@@H](CC=O)C[C@@H](C)[C@@H](O)/C=C/C=C/C[C@@H](C)OC(=O)C[C@@H](OC(C)=O)[C@@H]3OC)O[C@@H]2C)C[C@@]1(C)O | 1.6 µg/mL (≈ 2 µM) | 3.1 µg/mL (≈ 3.88 µM) | 50 µg/mL (≈ 62.5 µM) | 5.7 | 1.9 µM |  |  |  |
| CCC(=O)O[C@H]1/C=C/C=C/C[C@@H](C)OC(=O)C[C@@H](O)[C@H](OC)[C@@H](O[C@@H]2O[C@H](C)[C@@H](O[C@H]3C[C@@](C)(O)[C@@H](OC(=O)C(C)CC)[C@H](C)O3)[C@H](N(C)C)[C@H]2O)[C@@H](CC=O)C[C@H]1C (stereo not given in full) | 1.6 µg/mL (≈ 1.9 µM) | 0.8 µg/mL (≈ 0.95 µM) | 50 µg/mL (≈ 59.4 µM) | 5.8 | 1.7 µM |  |  |  |
| CO[C@H]1C(O)CC(=O)O[C@H](C)C/C=C/C=C/[C@H](OC(C)=O)[C@H](C)C[C@H](CC=O)[C@@H]1O[C@@H]1O[C@H](C)[C@@H](O[C@H]2C[C@@](C)(O)[C@@H](O)[C@H](C)O2)[C@H](N(C)C)[C@H]1O (single isomer, unassigned) | 6.3 µg/mL (≈ 8.47 µM) | 3.1 µg/mL (≈ 4.17 µM) | 100 µg/mL (≈ 134 µM) | 5.6 | 2.8 µM |  |  |  |
| CO[C@@H]1[C@@H](O[C@@H]2O[C@H](C)[C@@H](O[C@H]3C[C@@](C)(O)[C@@H](OC(=O)CC(C)C)[C@H](C)O3)[C@H](N(C)C)[C@H]2O)[C@@H](CC=O)C[C@@H](C)[C@@H](O)/C=C/C=C/C[C@@H](C)OC(=O)C[C@H]1O (stereo in doubt; 2) [KITASAMYCIN] |  |  |  | 6 | 1 µM | 1.6 µg/mL (≈ 2.04 µM) | 0.4 µg/mL (≈ 0.509 µM) | 25 µg/mL (≈ 31.8 µM) |
| CCCC(=O)O[C@H]1[C@H](C)O[C@@H](O[C@H]2[C@H](N(C)C)[C@@H](OC(=O)CC)[C@H](O[C@H]3[C@@H](CC=O)C[C@@H](C)[C@@H](O)/C=C/C=C/C[C@@H](C)OC(=O)C[C@@H](O)[C@@H]3OC)O[C@@H]2C)C[C@@]1(C)O | 0.8 µg/mL (≈ 0.966 µM) | 1.6 µg/mL (≈ 1.93 µM) | 12.5 µg/mL (≈ 15.1 µM) | 4.9 | 13.8 µM |  |  |  |
| CCCC(=O)O[C@H]1[C@H](C)O[C@@H](O[C@H]2[C@H](N(C)C)[C@@H](O)[C@H](O[C@H]3[C@@H](CC=O)C[C@@H](C)[C@@H](OC(=O)C(Cl)Cl)/C=C/C=C/C[C@@H](C)OC(=O)C[C@@H](O)[C@@H]3OC)O[C@@H]2C)C[C@@]1(C)O | 1.6 µg/mL (≈ 1.81 µM) | 1.6 µg/mL (≈ 1.81 µM) | 25 µg/mL (≈ 28.3 µM) | 5.9 | 1.3 µM |  |  |  |
| CCCC(=O)O[C@H]1[C@H](C)O[C@@H](O[C@H]2[C@H](N(C)C)[C@@H](OC(=O)CCCC(=O)O)[C@H](O[C@H]3[C@@H](CC=O)C[C@@H](C)[C@@H](O)/C=C/C=C/C[C@@H](C)OC(=O)C[C@@H](O)[C@@H]3OC)O[C@@H]2C)C[C@@]1(C)O | 0.8 µg/mL (≈ 0.903 µM) | 0.8 µg/mL (≈ 0.903 µM) | 25 µg/mL (≈ 28.2 µM) | 5 | 9.3 µM |  |  |  |
| CO[C@@H]1[C@@H](O[C@@H]2O[C@H](C)[C@@H](O[C@H]3C[C@@](C)(O)[C@@H](OC(=O)CC(C)C)[C@H](C)O3)[C@H](N(C)C)[C@H]2O)[C@@H](CC=O)C[C@@H](C)[C@@H](OC(=O)C(Cl)Cl)/C=C/C=C/C[C@@H](C)OC(=O)C[C@H]1OC(C)=O | 1.6 µg/mL (≈ 1.7 µM) | 0.8 µg/mL (≈ 0.852 µM) | 50 µg/mL (≈ 53.3 µM) | 5.9 | 1.4 µM |  |  |  |
